Experiments:
[1] = species: Rattus norvegicus; assay: Antilipid peroxidation was determined; format: functional
In short: (§1)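 Rat brain lipid peroxidation: brains from male SD rats (12 weeks old), exsanguinated under pentobarbital anaesthesia, homogenized to 5% in phosphate buffer pH 7.4. Homogenate incubated with test drug at 37 °C for 1 h. Lipid peroxide quantified by the thiobarbituric acid method.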

[2] = species: Rattus norvegicus; assay: Inhibition of lipid peroxidation was determined with rat brain tissue homogenates; format: functional
In short: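 Brains excised from male SD rats (12 weeks), exsanguinated under pentobarbital anesthesia; 5% homogenate in phosphate buffer pH 7.4 incubated with test drug 1 h at 37 °C; lipid peroxide quantified by thiobarbituric acid method.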

[3] = Reducing activity determined by the use of stable radical alpha,alpha-di-phenyl-beta-picrylhydrazyl (DPPH); set-up: concentration or dose not given beside the values
[4] = tested on: Rattus norvegicus; assay: Effect of AOS scavenger on ventricular tachycardia (VT),arrhythmias induced by ischemia-reperfusion in anesthetized rat, incidence at 20 mg/kg; 8/8; format: functional, Cardiac ventricle
In short: (§2)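 Male SD rats (9–13 weeks, 250–370 g) under pentobarbital anesthesia with artificial respiration underwent thoracotomy and LAD coronary occlusion followed by reperfusion. Dosing was oral, 20 mg/kg at 24 h and again 20 mg/kg at 5 min before occlusion. VF and VT incidence, frequency and duration, and mean PVCs/min were recorded at 10 min postreperfusion.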

[5] = tested on: Rattus norvegicus; assay: Effect of AOS scavenger on ventricular tachycardia (VT),arrhythmias induced by ischemia-reperfusion in anesthetized rat, duration at 20 mg/kg; format: functional, Cardiac ventricle; in short: as §2
[6] = tested on: Rattus norvegicus; assay: Effect of AOS scavenger on ventricular fibrillation (VF), arrhythmias induced by ischemia-reperfusion in anesthetized rat, frequency, times at 20 mg/kg; format: functional, Cardiac ventricle; in short: as §2
[7] = tested on: Rattus norvegicus; assay: Effect of AOS scavenger on ventricular tachycardia (VT), arrhythmias induced by ischemia-reperfusion in anesthetized rat, frequency, times at 20 mg/kg; format: functional, Cardiac ventricle; in short: as §2
[8] = tested on: Rattus norvegicus; assay: Effect of AOS scavenger on premeture ventricular complexes PVCs, arrhythmias induced by ischemia-reperfusion in anesthetized rat, duration at 20 mg/kg; PVSc/min; format: functional, Cardiac ventricle; in short: as §2
[9] = tested on: Rattus norvegicus; assay: Effect of AOS scavenger on ventricular fibrillation (VF),arrhythmias induced by ischemia-reperfusion in anesthetized rat, incidence at 20 mg/kg; 4/8; format: functional, Cardiac ventricle; in short: as §2
[10] = tested on: Rattus norvegicus; assay: Effect of AOS scavenger on ventricular fibrillation (VF),arrhythmias induced by ischemia-reperfusion in anesthetized rat, duration at 20 mg/kg; format: functional, Cardiac ventricle; in short: as §2
[11] = species: Rattus norvegicus; assay: Antilipid peroxidation was measured at 10e-5 M concentration; format: functional; in short: as §1
[12] = tested on: Rattus norvegicus; assay: Effect of AOS scavenger on ventricular tachycardia (VT), arrhythmias induced by ischemia-reperfusion in anesthetized rat, frequency, times at 100 mg/kg; format: functional, Cardiac ventricle
[13] = tested on: Rattus norvegicus; assay: Effect of AOS scavenger on ventricular tachycardia (VT), arrhythmias induced by ischemia-reperfusion in anesthetized rat, duration at 100 mg/kg; format: functional, Cardiac ventricle
[14] = tested on: Rattus norvegicus; assay: Effect of AOS scavenger on ventricular tachycardia (VT), arrhythmias induced by ischemia-reperfusion in anesthetized rat, incidence at 100 mg/kg; 7/10; format: functional, Cardiac ventricle
[15] = tested on: Rattus norvegicus; assay: Effect of AOS scavenger on premeture ventricular complexes PVCs, arrhythmias induced by ischemia-reperfusion in anesthetized rat, frequency per minute at 100 mg/kg
[16] = tested on: Rattus norvegicus; assay: Effect of AOS scavenger on ventricular fibrillation (VF), arrhythmias induced by ischemia-reperfusion in anesthetized rat, incidence at 100 mg/kg; 4/10; format: functional, Cardiac ventricle
[17] = tested on: Rattus norvegicus; assay: Effect of AOS scavenger on ventricular fibrillation (VF), arrhythmias induced by ischemia-reperfusion in anesthetized rat, frequency, times at 100 mg/kg; format: functional, Cardiac ventricle
[18] = tested on: Rattus norvegicus; assay: Effect of AOS scavenger on ventricular fibrillation (VF), arrhythmias induced by ischemia-reperfusion in anesthetized rat, duration at 100 mg/kg; format: functional, Cardiac ventricle
[19] = tested on: Rattus norvegicus; assay: Effect of AOS scavenger on premeture ventricular complexes PVCs, arrhythmias induced by ischemia-reperfusion in anesthetized rat, duration at 1 mg/kg; format: functional, Cardiac ventricle
[20] = tested on: Rattus norvegicus; assay: Effect of AOS scavenger on ventricular tachycardia (VT),arrhythmias induced by ischemia-reperfusion in anesthetized rat, incidence at 3 mg/kg; 10/10; format: functional, Cardiac ventricle
[21] = tested on: Rattus norvegicus; assay: Effect of AOS scavenger on ventricular fibrillation (VF),arrhythmias induced by ischemia-reperfusion in anesthetized rat, duration at 1 mg/kg; format: functional, Cardiac ventricle
[22] = tested on: Rattus norvegicus; assay: Effect of AOS scavenger on premeture ventricular complexes PVCs, arrhythmias induced by ischemia-reperfusion in anesthetized rat, duration at 3 mg/kg; format: functional, Cardiac ventricle
[23] = tested on: Rattus norvegicus; assay: Effect of AOS scavenger on ventricular fibrillation (VF), arrhythmias induced by ischemia-reperfusion in anesthetized rat, frequency, times at 10 mg/kg; format: functional, Cardiac ventricle; details: 10 mg/kg
[24] = tested on: Rattus norvegicus; assay: Effect of AOS scavenger on ventricular fibrillation (VF), arrhythmias induced by ischemia-reperfusion in anesthetized rat, frequency, times at 1 mg/kg; format: functional, Cardiac ventricle
[25] = tested on: Rattus norvegicus; assay: Effect of AOS scavenger on ventricular tachycardia (VT),arrhythmias induced by ischemia-reperfusion in anesthetized rat, frequency, times at 1 mg/kg; format: functional, Cardiac ventricle
[26] = tested on: Rattus norvegicus; assay: Effect of AOS scavenger on ventricular tachycardia (VT),arrhythmias induced by ischemia-reperfusion in anesthetized rat, duration at 3 mg/kg; format: functional, Cardiac ventricle
[27] = tested on: Rattus norvegicus; assay: Effect of AOS scavenger on ventricular tachycardia (VT),arrhythmias induced by ischemia-reperfusion in anesthetized rat, incidence at 10 mg/kg; 13/13; format: functional, Cardiac ventricle
[28] = tested on: Rattus norvegicus; assay: Effect of AOS scavenger on ventricular fibrillation (VF), arrhythmias induced by ischemia-reperfusion in anesthetized rat, frequency, timesat 3 mg/kg; format: functional, Cardiac ventricle
[29] = tested on: Rattus norvegicus; assay: Effect of AOS scavenger on ventricular fibrillation (VF),arrhythmias induced by ischemia-reperfusion in anesthetized rat, incidence at 3 mg/kg; 3/10; format: functional, Cardiac ventricle
[30] = tested on: Rattus norvegicus; assay: Effect of AOS scavenger on ventricular fibrillation (VF),arrhythmias induced by ischemia-reperfusion in anesthetized rat, incidence at 1 mg/kg; 5/14; format: functional, Cardiac ventricle
[31] = tested on: Rattus norvegicus; assay: Effect of AOS scavenger on ventricular tachycardia (VT), arrhythmias induced by ischemia-reperfusion in anesthetized rat, frequency, timesat 10 mg/kg; format: functional, Cardiac ventricle
[32] = tested on: Rattus norvegicus; assay: Effect of AOS scavenger on premeture ventricular complexes PVCs, arrhythmias induced by ischemia-reperfusion in anesthetized rat, duration at 10 mg/kg; format: functional, Cardiac ventricle; details: 10 mg/kg
[33] = tested on: Rattus norvegicus; assay: Effect of AOS scavenger on ventricular tachycardia (VT),arrhythmias induced by ischemia-reperfusion in anesthetized rat, frequency, times at 3 mg/kg; format: functional, Cardiac ventricle
[34] = tested on: Rattus norvegicus; assay: Effect of AOS scavenger on ventricular tachycardia (VT),arrhythmias induced by ischemia-reperfusion in anesthetized rat duration at 1 mg/kg; format: functional, Cardiac ventricle
[35] = tested on: Rattus norvegicus; assay: Effect of AOS scavenger on ventricular fibrillation (VF),arrhythmias induced by ischemia-reperfusion in anesthetized rat, duration at 10 mg/kg; format: functional, Cardiac ventricle
[36] = tested on: Rattus norvegicus; assay: Effect of AOS scavenger on ventricular fibrillation (VF),arrhythmias induced by ischemia-reperfusion in anesthetized rat, incidence at 10 mg/kg; 4/13; format: functional, Cardiac ventricle
[37] = tested on: Rattus norvegicus; assay: Effect of AOS scavenger on ventricular fibrillation (VF),arrhythmias induced by ischemia-reperfusion in anesthetized rat, duration at 3 mg/kg; format: functional, Cardiac ventricle
[38] = tested on: Rattus norvegicus; assay: Effect of AOS scavenger on ventricular tachycardia (VT),arrhythmias induced by ischemia-reperfusion in anesthetized rat, duration at 10 mg/kg; format: functional, Cardiac ventricle; details: 10 mg/kg

`CCCCCCCCCCCOC1=C(O)OC(C(O)CO)C1=O` (stereo unspecified) showed an Antilipid peroxidation [1] of 43.4%, an IC50 [2] of 13 µM and a Reducing activity [3] of 94.6%.

Compound `Oc1ncnc2[nH]ncc12` [ALLOPURINOL] has an Incidence [4] of 8 N, a Duration [5] of 5.9 s and a Frequency [6] of 0.9. For the same compound, the Frequency [7] was 3.1, the Activity [8] was 2.7 min and the Incidence [9] was 4 N. The Duration [10] was 1.3 s.

`CCCCCCCCCCCCCCCCCCOC1=C(O)OC(C(O)COC(C)=O)C1=O` (stereo unspecified) showed an IC50 [2] of 4.2 µM and an Antilipid peroxidation [11] of 76.3%.

Compound `CCCCCCCCCCCCCCCCCOC1=C(O)OC(C(O)CO)C1=O` (stereo unspecified) has an Antilipid peroxidation [1] of 48.8% and an IC50 [2] of 11 µM.

Work on `OC[C@@H](O)[C@@H](O)[C@H](O)[C@H](O)CO` [MANNITOL] yielded a Frequency [12] of 2.7, a Duration [13] of 7.7 s and an Incidence [14] of 7 N. The Activity [15] was 4.8 min⁻¹, the Incidence [16] was 4 N and the Frequency [17] was 0.8. The Duration [18] was 1.3 s.

For `CCCCCCCCCCCCCCCCCCCCCOC1=C(O)OC(C(O)CO)C1=O` (stereo unspecified), the Antilipid peroxidation [1] was 30.6%, the IC50 [2] was 11 µM and the Reducing activity [3] was 94.3%.

In the case of `CCCCCCCCCCCCCCCCCCOC1=C(O)[C@@H](C(O)CO)OC1=O` (stereo in doubt; 5k) [listing 1 of 2 here], the Activity [19] is reported as 3.4 min, the Incidence [20] is reported as 10 N and the Duration [21] is reported as under 4.1 s. For the same compound, the Activity [22] was under 4.5 min, the Frequency [23] was under 0.5 and the Frequency [24] was under 1.1. For the same compound, the Frequency [25] was 4.3, the Duration [26] was under 6.9 s and the Incidence [27] was 13 N. It also gave an IC50 [2] of 4.3 µM, a Frequency [28] of under 0.7 and an Incidence [29] of 3 N. It also gave an Incidence [30] of 5, a Frequency [31] of 5.2 and an Activity [32] of 12 min. It also gave a Frequency [33] of 4, a Duration [34] of 11.4 s and a Duration [35] of 0.5 s. It also gave an Incidence [36] of 4 N, a Duration [37] of under 1.5 s and a Duration [38] of 12 s.

Compound `CCCCCCCCCCCCCCCCCCOC1=C(O)OC(CCO)C1=O` (stereo unspecified) has an Antilipid peroxidation [1] of 52%, an IC50 [2] of 6.8 µM and a Reducing activity [3] of 93.9%.

Compound `CCCCCCCCCCCCCOC1=C(O)OC(C(O)CO)C1=O` (stereo unspecified) has an Antilipid peroxidation [1] of 57.4% and an IC50 [2] of 7.4 µM.

`CCCCCCCCCCCCCCCCCCOC1=C(O)[C@@H](C(O)CO)OC1=O` (stereo in doubt; 5k) [listing 2 of 2 here] gave an Antilipid peroxidation [1] of 65.9% and a Reducing activity [3] of 95.4%.

For `CCCCCCCCCCCCCCCCCCOC1=C(O)OC(C2COC(C)(C)O2)C1=O` (stereo unspecified), the IC50 [2] was 2.4 µM and the Antilipid peroxidation [11] was 58.5%.

For `CCCCCCCCCCCCCCCCOC1=C(O)OC(C(O)CO)C1=O` (stereo unspecified), the Antilipid peroxidation [1] was 56.1% and the IC50 [2] was 6.8 µM.

Source: ChEMBL document CHEMBL1124084, “Studies on scavengers of active oxygen species. 1. Synthesis and biological activity of 2-O-alkylascorbic acids” (J Med Chem, 1988)
